{"source": "ChEMBL document CHEMBL2375232", "about": "“4-Amino-2-arylamino-5-indoloyl/cinnamoythiazoles, analogs of topsentin-class of marine alkaloids, induce apoptosis in HeLa cells” (Eur J Med Chem, 2013)", "key": {"[1]": {"tested_on": "HeLa", "test": "Cell cycle arrest in human HeLa cells assessed as accumulation at G0/G1 phase after 48 hrs by flow cytometry analysis (reference value: 73.1 +/- 1.02%)", "assay_type": "functional"}, "[2]": {"tested_on": "HeLa", "test": "Induction of apoptosis in human HeLa cells assessed as loss of mitochondrial membrane potential using JC-1 staining after 48 hrs by fluorescence microscopic analysis", "assay_type": "functional, cell-based", "how_it_was_run": "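Treated cells (48 h, 24-well plates) were given JC-1 diluted in medium and incubated 10 min at 37 °C (or 15 min at RT), washed twice in PBS and viewed by fluorescence microscopy. Orange/red fluorescence marks intact membrane potential; green marks its loss. Confirmed in three independent experiments.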"}, "[3]": {"tested_on": "HeLa", "test": "Cell cycle arrest in human HeLa cells assessed as accumulation at G2/M phase after 24 hrs by flow cytometry analysis (reference value: 13.2 +/- 0.48%)", "assay_type": "functional"}, "[4]": {"tested_on": "HeLa", "test": "Cell cycle arrest in human HeLa cells assessed as accumulation at sub-G0 phase after 48 hrs by flow cytometry analysis (reference value: 2.3 +/- 0.37%)", "assay_type": "functional"}, "[5]": {"tested_on": "HeLa", "test": "Cell cycle arrest in human HeLa cells assessed as accumulation at sub-G0 phase after 24 hrs by flow cytometry analysis (reference value: 1.2 +/- 0.29%)", "assay_type": "functional"}, "[6]": {"tested_on": "HeLa", "test": "Cell cycle arrest in human HeLa cells assessed as accumulation at S phase after 24 hrs by flow cytometry analysis (reference value: 4.5 +/- 0.2%)", "assay_type": "functional"}, "[7]": {"tested_on": "HeLa", "test": "Cell cycle arrest in human HeLa cells assessed as accumulation at S phase after 48 hrs by flow cytometry analysis (reference value: 7.2 +/- 0.77%)", "assay_type": "functional"}, "[8]": {"tested_on": "HeLa", "test": "Cell cycle arrest in human HeLa cells assessed as accumulation at G2/M phase after 48 hrs by flow cytometry analysis (reference value: 16.6 +/- 0.16%)", "assay_type": "functional"}, "[9]": {"tested_on": "HeLa", "test": "Induction of apoptosis in human HeLa cells using acridine orange/ethidium bromide staining at IC50 after 48 hrs by fluorescence microscopic analysis", "assay_type": "functional, cell-based", "how_it_was_run": "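HeLa cells seeded at 75000/well in 24-well plates, treated at IC50 for 48 h, PBS-washed and stained with acridine orange/ethidium bromide mixture (each 100 µg/mL) for 30 min at 37 °C. Apoptotic morphology assessed by fluorescence microscopy; three independent experiments in duplicate.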"}, "[10]": {"tested_on": "HeLa", "test": "Cell cycle arrest in human HeLa cells assessed as accumulation at G0/G1 phase after 24 hrs by flow cytometry analysis (reference value: 80.7 +/- 0.47%)", "assay_type": "functional"}, "[11]": {"tested_on": "HeLa", "test": "Cytotoxicity against human HeLa cells after 48 hrs by alamar blue assay", "assay_type": "functional, cell-based", "how_it_was_run": "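Alamar blue (resazurin) viability assay. HeLa cells seeded at 5000 cells/well, treated 24 h later with a range of concentrations for 48 h. Alamar blue (0.2 mg/mL) was then added for 2–4 h and absorbance read at 570 and 595 nm. Survival is percent of untreated control; IC50 taken from the concentration–response curves; three experiments in triplicate.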"}, "[12]": {"tested_on": "HeLa", "test": "Inhibition of TNFalpha-induced NFkappaB activation (unknown origin) expressed in human HeLa cells at IC50 treated 24 hrs before TNFalpha challenge measured after 5 hrs by luciferase reporter gene assay", "assay_type": "cell-based"}, "[13]": {"tested_on": "HeLa", "test": "Induction of apoptosis in human HeLa cells assessed as activation of caspase 3 after 48 hrs by fluorescence assay relative to control", "assay_type": "functional", "how_it_was_run": "(§1)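 Fluorogenic substrate assay. 1×10⁶ HeLa cells treated 48 h, lysed in Tris/phosphate buffer pH 7.5 with 1% Triton X-100. Lysate incubated 1 h at 37 °C in PIPES assay buffer pH 7.2 (DTT, EDTA, CHAPS, sucrose) with Ac-DEVD-AFC (caspase 3), Ac-IETD-AFC (caspase 8) or Ac-LEHD-AFC (caspase 9). AFC read at excitation 400 nm, emission 480–520 nm; fold RFU over untreated control; mean ± SD of three experiments.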"}, "[14]": {"tested_on": "HeLa", "test": "Induction of apoptosis in human HeLa cells assessed as activation of caspase 9 after 48 hrs by fluorescence assay relative to control", "assay_type": "functional", "how_it_was_run": "as §1"}, "[15]": {"tested_on": "HeLa", "test": "Induction of apoptosis in human HeLa cells assessed as activation of caspase 8 after 48 hrs by fluorescence assay relative to control", "assay_type": "functional", "how_it_was_run": "as §1"}, "[16]": {"tested_on": "HeLa", "test": "Induction of apoptosis in human HeLa cells assessed as nuclear condensation using DAPI staining at IC50 after 48 hrs by fluorescence microscopic analysis", "assay_type": "functional, cell-based", "how_it_was_run": "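They were PBS-washed, stained with DAPI (1 µg/mL in methanol) for 10 min at 37 °C and imaged by fluorescence microscopy. Condensed chromatin or fragmented nuclei scored as apoptotic; three independent experiments.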"}}, "note": "The source made the active and inactive calls. The rule behind the calls is not given here.", "data": [{"smiles": "COc1ccc(Nc2nc(N)c(C(=O)c3c[nH]c4ccccc34)s2)cc1", "values": [{"measurement": "Activity", "setting": "[1]", "value": 24, "unit": "%"}, {"measurement": "Activity", "setting": "[2]", "value": "Active"}, {"measurement": "Activity", "setting": "[3]", "value": 35.3, "unit": "%"}, {"measurement": "Activity", "setting": "[4]", "value": 49, "unit": "%"}, {"measurement": "Activity", "setting": "[5]", "value": 16.7, "unit": "%"}, {"measurement": "Activity", "setting": "[6]", "value": 4.2, "unit": "%"}, {"measurement": "Activity", "setting": "[7]", "value": 7.8, "unit": "%"}, {"measurement": "Activity", "setting": "[8]", "value": 12.5, "unit": "%"}, {"measurement": "Activity", "setting": "[9]", "value": "Active"}, {"measurement": "Activity", "setting": "[10]", "value": 43.2, "unit": "%"}, {"measurement": "IC50", "setting": "[11]", "value": 1, "unit": "µM"}, {"measurement": "inhibition", "setting": "[12]", "value": 34, "unit": "%"}, {"measurement": "fold change (FC)", "setting": "[13]", "value": 2.8}, {"measurement": "fold change (FC)", "setting": "[14]", "value": 1.6}, {"measurement": "fold change (FC)", "setting": "[15]", "value": 1.1}, {"measurement": "Activity", "setting": "[16]", "value": "Active"}]}, {"smiles": "COc1cc(/C=C/C(=O)CC(=O)/C=C/c2ccc(O)c(OC)c2)ccc1O", "note": "[CURCUMIN]", "values": [{"measurement": "Activity", "setting": "[2]", "value": "Active"}, {"measurement": "inhibition", "setting": "[12]", "value": 79, "unit": "%"}, {"measurement": "fold change (FC)", "setting": "[13]", "value": 2.1}, {"measurement": "fold change (FC)", "setting": "[14]", "value": 1.7}, {"measurement": "fold change (FC)", "setting": "[15]", "value": 1.4}]}, {"smiles": "COc1cc(/C=C/C(=O)c2sc(Nc3ccc(Cl)cc3)nc2N)ccc1O", "values": [{"measurement": "Activity", "setting": "[1]", "value": 38, "unit": "%"}, {"measurement": "Activity", "setting": "[2]", "value": "Active"}, {"measurement": "Activity", "setting": "[3]", "value": 27.2, "unit": "%"}, {"measurement": "Activity", "setting": "[4]", "value": 16.7, "unit": "%"}, {"measurement": "Activity", "setting": "[5]", "value": 3.4, "unit": "%"}, {"measurement": "Activity", "setting": "[6]", "value": 4.4, "unit": "%"}, {"measurement": "Activity", "setting": "[7]", "value": 14.2, "unit": "%"}, {"measurement": "Activity", "setting": "[8]", "value": 28.2, "unit": "%"}, {"measurement": "Activity", "setting": "[9]", "value": "Active"}, {"measurement": "Activity", "setting": "[10]", "value": 64.7, "unit": "%"}, {"measurement": "IC50", "setting": "[11]", "value": 60, "unit": "µM"}, {"measurement": "inhibition", "setting": "[12]", "value": 87, "unit": "%"}, {"measurement": "fold change (FC)", "setting": "[13]", "value": 1.5}, {"measurement": "fold change (FC)", "setting": "[14]", "value": 2.3}, {"measurement": "fold change (FC)", "setting": "[15]", "value": 0.9}, {"measurement": "Activity", "setting": "[16]", "value": "Active"}]}, {"smiles": "COc1ccc(/C=C/C(=O)c2sc(Nc3ccc(Cl)cc3)nc2N)cc1O", "values": [{"measurement": "Activity", "setting": "[1]", "value": 15, "unit": "%"}, {"measurement": "Activity", "setting": "[2]", "value": "Active"}, {"measurement": "Activity", "setting": "[3]", "value": 51.4, "unit": "%"}, {"measurement": "Activity", "setting": "[4]", "value": 35, "unit": "%"}, {"measurement": "Activity", "setting": "[5]", "value": 25.8, "unit": "%"}, {"measurement": "Activity", "setting": "[6]", "value": 6.8, "unit": "%"}, {"measurement": "Activity", "setting": "[7]", "value": 9, "unit": "%"}, {"measurement": "Activity", "setting": "[8]", "value": 35.8, "unit": "%"}, {"measurement": "Activity", "setting": "[9]", "value": "Active"}, {"measurement": "Activity", "setting": "[10]", "value": 15.37, "unit": "%"}, {"measurement": "IC50", "setting": "[11]", "value": 30, "unit": "µM"}, {"measurement": "inhibition", "setting": "[12]", "value": 56, "unit": "%"}, {"measurement": "fold change (FC)", "setting": "[13]", "value": 2.2}, {"measurement": "fold change (FC)", "setting": "[14]", "value": 2.6}, {"measurement": "fold change (FC)", "setting": "[15]", "value": 1.2}, {"measurement": "Activity", "setting": "[16]", "value": "Active"}]}, {"smiles": "Nc1nc(Nc2ccc(Cl)cc2)sc1C(=O)c1c[nH]c2ccccc12", "values": [{"measurement": "Activity", "setting": "[1]", "value": 13.75, "unit": "%"}, {"measurement": "Activity", "setting": "[2]", "value": "Active"}, {"measurement": "Activity", "setting": "[3]", "value": 11.8, "unit": "%"}, {"measurement": "Activity", "setting": "[4]", "value": 55.33, "unit": "%"}, {"measurement": "Activity", "setting": "[5]", "value": 23.74, "unit": "%"}, {"measurement": "Activity", "setting": "[6]", "value": 8.12, "unit": "%"}, {"measurement": "Activity", "setting": "[7]", "value": 8.95, "unit": "%"}, {"measurement": "Activity", "setting": "[8]", "value": 21.56, "unit": "%"}, {"measurement": "Activity", "setting": "[9]", "value": "Active"}, {"measurement": "Activity", "setting": "[10]", "value": 56.34, "unit": "%"}, {"measurement": "IC50", "setting": "[11]", "value": 45, "unit": "µM"}, {"measurement": "inhibition", "setting": "[12]", "value": 80, "unit": "%"}, {"measurement": "fold change (FC)", "setting": "[13]", "value": 2.5}, {"measurement": "fold change (FC)", "setting": "[14]", "value": 2.5}, {"measurement": "fold change (FC)", "setting": "[15]", "value": 0.96}, {"measurement": "Activity", "setting": "[16]", "value": "Active"}]}, {"smiles": "COc1ccc(Nc2nc(Nc3ccc(Cl)cc3)c(C(=O)c3c[nH]c4ccccc34)s2)cc1", "values": [{"measurement": "Activity", "setting": "[1]", "value": 38.53, "unit": "%"}, {"measurement": "Activity", "setting": "[2]", "value": "Active"}, {"measurement": "Activity", "setting": "[3]", "value": 17.51, "unit": "%"}, {"measurement": "Activity", "setting": "[4]", "value": 42.37, "unit": "%"}, {"measurement": "Activity", "setting": "[5]", "value": 13.17, "unit": "%"}, {"measurement": "Activity", "setting": "[6]", "value": 10.19, "unit": "%"}, {"measurement": "Activity", "setting": "[7]", "value": 7.69, "unit": "%"}, {"measurement": "Activity", "setting": "[8]", "value": 9.78, "unit": "%"}, {"measurement": "Activity", "setting": "[9]", "value": "Active"}, {"measurement": "Activity", "setting": "[10]", "value": 59.13, "unit": "%"}, {"measurement": "IC50", "setting": "[11]", "value": 20, "unit": "µM"}, {"measurement": "inhibition", "setting": "[12]", "value": 72, "unit": "%"}, {"measurement": "fold change (FC)", "setting": "[13]", "value": 2.4}, {"measurement": "fold change (FC)", "setting": "[14]", "value": 4.4}, {"measurement": "fold change (FC)", "setting": "[15]", "value": 1.54}, {"measurement": "Activity", "setting": "[16]", "value": "Active"}]}]}
